In ChEMBL document CHEMBL1156308 (J Med Chem, 2010):

Columns and labels:
Type in all cases: ADME, organism-based
Conditions in all cases: papio hamadryas, read-out: Drug uptake
[1] = Biodistribution in baboon liver at 85 mg, iv after 60 mins
[2] = Biodistribution in baboon lung at 85 mg, iv after 60 mins
[3] = Biodistribution in baboon kidney medulla at 85 mg, iv after 60 mins
Summary of the method: (§1)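 The [11C]-labeled drug was given as an i.v. micro dose via a radial arm vein to anesthetized baboons (ketamine 10 mg/kg i.m.; O2/N2O/isoflurane 1–4%), then torso PET. Organ TACs came from manually drawn ROIs and are reported as %ID/cc. µg/ml was estimated assuming a 5 mg/kg dose, a 17 kg baboon, and that the positron signal is intact drug.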

[4] = Biodistribution in baboon kidney cortex at 85 mg, iv after 60 mins
[5] = Biodistribution in baboon liver at 85 mg, iv after 90 mins
[6] = Biodistribution in baboon heart at 85 mg, iv after 15 mins
[7] = Biodistribution in baboon lung at 85 mg, iv after 15 mins
[8] = Biodistribution in baboon kidney medulla at 85 mg, iv after 15 mins; summary of the method: as §1
[9] = Biodistribution in baboon kidney cortex at 85 mg, iv after 15 mins
[10] = Biodistribution in baboon lung at 85 mg, iv after 90 mins
[11] = Biodistribution in baboon kidney cortex at 85 mg, iv after 90 mins
[12] = Biodistribution in baboon kidney medulla at 85 mg, iv after 30 mins; summary of the method: as §1
[13] = Biodistribution in baboon plasma at 85 mg, iv after 15 mins
Summary of the method: (§2)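 Anesthetised baboons (ketamine 10 mg/kg i.m.; oxygen, nitrous oxide and isoflurane 1–4% during scanning) got a micro dose of [11C]-labelled drug i.v. via a radial arm vein; arterial blood was sampled serially over 90 min. Plasma %ID/cc was converted to µg/ml from the listed dose over a 17 kg baboon, assuming the signal is intact drug.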

[14] = Biodistribution in baboon liver at 85 mg, iv after 30 mins
[15] = Biodistribution in baboon whole brain at 85 mg, iv after 30 mins
Summary of the method: (§3)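 Brain PET ran 90 min after i.v. [11C]-labelled drug in anaesthetised baboons. Whole-brain regions of interest gave time-activity curves in %ID/cc. µg/ml values were estimated from baboon weight (17 kg) and the recommended human daily dose per kg, assuming signal comes from intact drug.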

[16] = Biodistribution in baboon whole brain at 85 mg, iv after 60 mins; summary of the method: as §3
[17] = Biodistribution in baboon plasma at 85 mg, iv after 30 mins
Summary of the method: (§4)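 Anaesthetised baboons received [11C]-labelled drug i.v. (radial arm vein) by PET protocol. Arterial blood was drawn from a popliteal catheter every 5 s for 2 min, then at 2–90 min. Plasma activity is given as %ID/cc. µg/ml values were estimated from the human daily dose per kg scaled to a 17 kg baboon, assuming signal comes from intact drug.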

[18] = Biodistribution in baboon whole brain at 85 mg, iv after 90 mins; summary of the method: as §3
[19] = Biodistribution in baboon heart at 85 mg, iv after 60 mins
[20] = Biodistribution in baboon plasma at 85 mg, iv after 90 mins; summary of the method: as §4
[21] = Biodistribution in baboon plasma at 85 mg, iv after 60 mins; summary of the method: as §4
[22] = Biodistribution in baboon kidney medulla at 85 mg, iv after 90 mins; summary of the method: as §1
[23] = Biodistribution in baboon lung at 85 mg, iv after 30 mins
[24] = Biodistribution in baboon liver at 85 mg, iv after 15 mins
[25] = Biodistribution in baboon heart at 85 mg, iv after 90 mins
[26] = Biodistribution in baboon kidney cortex at 85 mg, iv after 30 mins
[27] = Biodistribution in baboon heart at 85 mg, iv after 30 mins
[28] = Biodistribution in baboon plasma at 340 mg, iv after 90 mins; summary of the method: as §4
[29] = Biodistribution in baboon lung at 340 mg, iv after 90 mins
Summary of the method: (§5)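 Four anesthetized baboons were given ketamine 10 mg/kg i.m., with anesthesia held on O2, N2O and isoflurane 1–4%. They received a micro dose of the [11C]-labeled drug i.v. via a radial arm vein, followed by torso PET. TACs came from manually drawn organ ROIs and are reported as %ID/cc. µg/ml values were estimated from a 20 mg/kg dose and a 17 kg baboon, assuming the signal is intact drug.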

[30] = Biodistribution in baboon lung at 340 mg, iv after 60 mins; summary of the method: as §5
[31] = Biodistribution in baboon whole brain at 340 mg, iv after 90 mins; summary of the method: as §3
[32] = Biodistribution in baboon lung at 340 mg, iv after 30 mins; summary of the method: as §5
[33] = Biodistribution in baboon plasma at 340 mg, iv after 60 mins; summary of the method: as §4
[34] = Biodistribution in baboon heart at 340 mg, iv after 30 mins; summary of the method: as §5
[35] = Biodistribution in baboon heart at 340 mg, iv after 60 mins; summary of the method: as §5
[36] = Biodistribution in baboon lung at 340 mg, iv after 15 mins; summary of the method: as §5
[37] = Biodistribution in baboon kidney medulla at 340 mg, iv after 15 mins; summary of the method: as §5
[38] = Biodistribution in baboon whole brain at 340 mg, iv after 60 mins
Summary of the method: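 Baboons were anesthetized with ketamine 10 mg/kg i.m., then maintained on O2, N2O and isoflurane 1–4%. The [11C]-labeled drug was given i.v. as a micro dose through a radial arm vein. PET was acquired for 90 min. Whole-brain ROI time-activity curves were read in %ID/cc, and µg/ml was estimated assuming a 20 mg/kg dose, a 17 kg baboon and signal from intact drug.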

[39] = Biodistribution in baboon plasma at 340 mg, iv after 30 mins; summary of the method: as §4
[40] = Biodistribution in baboon heart at 340 mg, iv after 90 mins; summary of the method: as §5
[41] = Biodistribution in baboon kidney cortex at 340 mg, iv after 15 mins; summary of the method: as §5
[42] = Biodistribution in baboon kidney cortex at 340 mg, iv after 30 mins; summary of the method: as §5
[43] = Biodistribution in baboon heart at 340 mg, iv after 15 mins; summary of the method: as §5
[44] = Biodistribution in baboon liver at 340 mg, iv after 60 mins; summary of the method: as §5
[45] = Biodistribution in baboon plasma at 340 mg, iv after 15 mins; summary of the method: as §2
[46] = Biodistribution in baboon kidney medulla at 340 mg, iv after 90 mins; summary of the method: as §5
[47] = Biodistribution in baboon liver at 340 mg, iv after 15 mins; summary of the method: as §5
[48] = Biodistribution in baboon liver at 340 mg, iv after 30 mins; summary of the method: as §5
[49] = Biodistribution in baboon kidney cortex at 340 mg, iv after 90 mins; summary of the method: as §5
[50] = Biodistribution in baboon whole brain at 340 mg, iv after 30 mins
Summary of the method: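 Brain PET was acquired for 90 min after i.v. [11C]-labeled drug in anesthetized baboons (ketamine 10 mg/kg i.m.; O2/N2O/isoflurane 1–4%). The whole-brain ROI TAC is reported as %ID/cc. µg/ml was estimated assuming a 20 mg/kg dose, a 17 kg baboon, and that the signal is intact drug. Arterial blood was sampled over 90 min.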

[51] = Biodistribution in baboon liver at 340 mg, iv after 90 mins; summary of the method: as §5
[52] = Biodistribution in baboon kidney cortex at 340 mg, iv after 60 mins; summary of the method: as §5
[53] = Biodistribution in baboon kidney medulla at 340 mg, iv after 30 mins; summary of the method: as §5
[54] = Biodistribution in baboon kidney medulla at 340 mg, iv after 60 mins; summary of the method: as §5

SMILES: NN[11C](=O)c1ccncc1
- concentration at 1 h [1]: 7640 ng/mL
- concentration at 1 h [2]: 4420 ng/mL
- concentration at 1 h [3]: 16400 ng/mL
- concentration at 1 h [4]: 7720 ng/mL
- concentration at 1.5 h [5]: 6910 ng/mL
- concentration at 0.25 h [6]: 8720 ng/mL
- concentration at 0.25 h [7]: 7720 ng/mL
- concentration at 0.25 h [8]: 18900 ng/mL
- concentration at 0.25 h [9]: 15100 ng/mL
- concentration at 1.5 h [10]: 4190 ng/mL
- concentration at 1.5 h [11]: 8540 ng/mL
- concentration at 0.5 h [12]: 15400 ng/mL
- concentration at 0.25 h [13]: 3760 ng/mL
- concentration at 0.5 h [14]: 9710 ng/mL
- concentration at 0.5 h [15]: 2540 ng/mL
- concentration at 1 h [16]: 2110 ng/mL
- concentration at 0.5 h [17]: 2960 ng/mL
- concentration at 1.5 h [18]: 1750 ng/mL
- concentration at 1 h [19]: 3740 ng/mL
- concentration at 1.5 h [20]: 1620 ng/mL
- concentration at 1 h [21]: 2050 ng/mL
- concentration at 1.5 h [22]: 14700 ng/mL
- concentration at 0.5 h [23]: 6090 ng/mL
- concentration at 0.25 h [24]: 12500 ng/mL
- concentration at 1.5 h [25]: 4150 ng/mL
- concentration at 0.5 h [26]: 9260 ng/mL
- concentration at 0.5 h [27]: 6130 ng/mL

SMILES: N[11C](=O)c1cnccn1
- concentration at 1.5 h [28]: 9040 ng/mL
- concentration at 1.5 h [29]: 18600 ng/mL
- concentration at 1 h [30]: 22200 ng/mL
- concentration at 1.5 h [31]: 13700 ng/mL
- concentration at 0.5 h [32]: 26500 ng/mL
- concentration at 1 h [33]: 11200 ng/mL
- concentration at 0.5 h [34]: 61.5 µg/mL
- concentration at 1 h [35]: 57.6 µg/mL
- concentration at 0.25 h [36]: 35000 ng/mL
- concentration at 0.25 h [37]: 617 µg/mL
- concentration at 1 h [38]: 15700 ng/mL
- concentration at 0.5 h [39]: 14600 ng/mL
- concentration at 1.5 h [40]: 59.5 µg/mL
- concentration at 0.25 h [41]: 20500 ng/mL
- concentration at 0.5 h [42]: 16600 ng/mL
- concentration at 0.25 h [43]: 67.8 µg/mL
- concentration at 1 h [44]: 22000 ng/mL
- concentration at 0.25 h [45]: 22000 ng/mL
- concentration at 1.5 h [46]: 229 µg/mL
- concentration at 0.25 h [47]: 36100 ng/mL
- concentration at 0.5 h [48]: 27000 ng/mL
- concentration at 1.5 h [49]: 9930 ng/mL
- concentration at 0.5 h [50]: 21000 ng/mL
- concentration at 1.5 h [51]: 19200 ng/mL
- concentration at 1 h [52]: 12600 ng/mL
- concentration at 0.5 h [53]: 474 µg/mL
- concentration at 1 h [54]: 343 µg/mL
